In brackets after ≈: the same amount, converted by molar mass.
Tested on: Staphylococcus aureus
Assay: Antibacterial activity against Staphylococcus aureus after 18 to 22 hrs by broth microdilution method
Type: functional
Conditions: not given
Procedure, shortened: (§1)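 Broth microdilution per NCCLS in Mueller-Hinton II broth; isolates subcultured for purity. Compounds dissolved in DMSO, serial dilutions 256 to 0.5 µg/mL; inoculum 10^5/mL. Controls: organism without compound, medium only. Incubation 18 to 22 h at 35 °C. MIC is the lowest concentration giving complete growth inhibition, read by unaided eye.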

Structure (SMILES) | MIC [µg/mL]
CCCCCC/C(C)=N/N=C1\SCC(=O)N1CN1C(=O)c2ccccc2C1=O | > 256
CC1CC/C(=N\N=C2/SCC(=O)N2CN2C(=O)c3ccccc3C2=O)C1 (centres undefined) | > 256
O=C1CS/C(=N\N=C\c2cccc3ccccc23)N1Cc1cccc2ccccc12 | > 256
CC/C(C)=N/N=C1\SCC(=O)N1Cc1cccc2ccccc12 | > 256
O=C1c2ccccc2C(=O)N1CN1C(=O)CS/C1=N\N=C1CCCCCC1 | > 256
C/C(=N\N=C1/SCC(=O)N1CN1C(=O)c2ccccc2C1=O)c1ccccc1 | > 256

Tested on: Candida tropicalis
Assay: Antifungal activity against Candida tropicalis clinical isolate after 24 hrs by sabouraud dextrose broth based microdilution method
Type: functional
Conditions: not given
Procedure, shortened: (§2)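 Clinical isolates identified by conventional methods and subcultured for purity. Broth microdilution per NCCLS in Sabouraud dextrose broth; compounds dissolved in DMSO and serially diluted; inoculum 10^3/mL. Controls: fungi without compound, medium only. Incubated 24 h at 37 °C. MIC is the lowest concentration with complete growth inhibition by unaided eye. Values are geometric means over isolates per species.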

Structure (SMILES) | MIC [µg/mL]
CCCCCC/C(C)=N/N=C1\SCC(=O)N1CN1C(=O)c2ccccc2C1=O | 16 (≈ 39.9 µM)
CC1CC/C(=N\N=C2/SCC(=O)N2CN2C(=O)c3ccccc3C2=O)C1 (centres undefined) | 8 (≈ 21.6 µM)
O=C1CS/C(=N\N=C\c2cccc3ccccc23)N1Cc1cccc2ccccc12 | 32 (≈ 78.1 µM)
CC/C(C)=N/N=C1\SCC(=O)N1Cc1cccc2ccccc12 | 128 (≈ 393 µM)
O=C1c2ccccc2C(=O)N1CN1C(=O)CS/C1=N\N=C1CCCCCC1 | 32 (≈ 83.2 µM)
C/C(=N\N=C1/SCC(=O)N1CN1C(=O)c2ccccc2C1=O)c1ccccc1 | 8 (≈ 20.4 µM)

Tested on: Nakaseomyces glabratus
Assay: Antifungal activity against Candida glabrata clinical isolate after 24 hrs by sabouraud dextrose broth based microdilution method
Type: functional
Conditions: not given
Procedure, shortened: as §2

Structure (SMILES) | MIC [µg/mL]
CCCCCC/C(C)=N/N=C1\SCC(=O)N1CN1C(=O)c2ccccc2C1=O | 16 (≈ 39.9 µM)
CC1CC/C(=N\N=C2/SCC(=O)N2CN2C(=O)c3ccccc3C2=O)C1 (centres undefined) | 32 (≈ 86.4 µM)
O=C1CS/C(=N\N=C\c2cccc3ccccc23)N1Cc1cccc2ccccc12 | 64 (≈ 156 µM)
CC/C(C)=N/N=C1\SCC(=O)N1Cc1cccc2ccccc12 | 2 (≈ 6.15 µM)
O=C1c2ccccc2C(=O)N1CN1C(=O)CS/C1=N\N=C1CCCCCC1 | 16 (≈ 41.6 µM)
C/C(=N\N=C1/SCC(=O)N1CN1C(=O)c2ccccc2C1=O)c1ccccc1 | 8 (≈ 20.4 µM)

Tested on: Enterobacter sp.
Assay: Antibacterial activity against Enterobacter sp. after 18 to 22 hrs by broth microdilution method
Type: functional
Conditions: not given
Procedure, shortened: as §1

Structure (SMILES) | MIC [µg/mL]
CCCCCC/C(C)=N/N=C1\SCC(=O)N1CN1C(=O)c2ccccc2C1=O | > 256
CC1CC/C(=N\N=C2/SCC(=O)N2CN2C(=O)c3ccccc3C2=O)C1 (centres undefined) | > 256
O=C1CS/C(=N\N=C\c2cccc3ccccc23)N1Cc1cccc2ccccc12 | > 256
CC/C(C)=N/N=C1\SCC(=O)N1Cc1cccc2ccccc12 | > 256
O=C1c2ccccc2C(=O)N1CN1C(=O)CS/C1=N\N=C1CCCCCC1 | > 256
C/C(=N\N=C1/SCC(=O)N1CN1C(=O)c2ccccc2C1=O)c1ccccc1 | > 256

Tested on: [Candida] sake
Assay: Antifungal activity against Candida sake clinical isolate after 24 hrs by sabouraud dextrose broth based microdilution method
Type: functional
Conditions: Fermentozyma sake
Procedure, shortened: as §2

Structure (SMILES) | MIC [µg/mL]
CCCCCC/C(C)=N/N=C1\SCC(=O)N1CN1C(=O)c2ccccc2C1=O | 16 (≈ 39.9 µM)
CC1CC/C(=N\N=C2/SCC(=O)N2CN2C(=O)c3ccccc3C2=O)C1 (centres undefined) | 16 (≈ 43.2 µM)
O=C1CS/C(=N\N=C\c2cccc3ccccc23)N1Cc1cccc2ccccc12 | 8 (≈ 19.5 µM)
CC/C(C)=N/N=C1\SCC(=O)N1Cc1cccc2ccccc12 | 2 (≈ 6.15 µM)
O=C1c2ccccc2C(=O)N1CN1C(=O)CS/C1=N\N=C1CCCCCC1 | 16 (≈ 41.6 µM)
C/C(=N\N=C1/SCC(=O)N1CN1C(=O)c2ccccc2C1=O)c1ccccc1 | 8 (≈ 20.4 µM)

Tested on: Candida albicans
Assay: Antifungal activity against Candida albicans clinical isolate after 24 hrs by sabouraud dextrose broth based microdilution method
Type: functional
Conditions: not given
Procedure, shortened: as §2

Structure (SMILES) | MIC [µg/mL]
CCCCCC/C(C)=N/N=C1\SCC(=O)N1CN1C(=O)c2ccccc2C1=O | 2 (≈ 4.99 µM)
CC1CC/C(=N\N=C2/SCC(=O)N2CN2C(=O)c3ccccc3C2=O)C1 (centres undefined) | 2 (≈ 5.4 µM)
O=C1CS/C(=N\N=C\c2cccc3ccccc23)N1Cc1cccc2ccccc12 | 256 (≈ 625 µM)
CC/C(C)=N/N=C1\SCC(=O)N1Cc1cccc2ccccc12 | 2 (≈ 6.15 µM)
O=C1c2ccccc2C(=O)N1CN1C(=O)CS/C1=N\N=C1CCCCCC1 | 4 (≈ 10.4 µM)
C/C(=N\N=C1/SCC(=O)N1CN1C(=O)c2ccccc2C1=O)c1ccccc1 | 2 (≈ 5.1 µM)

Tested on: Staphylococcus warneri
Assay: Antibacterial activity against Staphylococcus warneri after 18 to 22 hrs by broth microdilution method
Type: functional
Conditions: not given
Procedure, shortened: as §1

Structure (SMILES) | MIC [µg/mL]
CCCCCC/C(C)=N/N=C1\SCC(=O)N1CN1C(=O)c2ccccc2C1=O | > 256
CC1CC/C(=N\N=C2/SCC(=O)N2CN2C(=O)c3ccccc3C2=O)C1 (centres undefined) | > 256
O=C1CS/C(=N\N=C\c2cccc3ccccc23)N1Cc1cccc2ccccc12 | > 256
CC/C(C)=N/N=C1\SCC(=O)N1Cc1cccc2ccccc12 | > 256
O=C1c2ccccc2C(=O)N1CN1C(=O)CS/C1=N\N=C1CCCCCC1 | > 256
C/C(=N\N=C1/SCC(=O)N1CN1C(=O)c2ccccc2C1=O)c1ccccc1 | > 256

Tested on: Pichia kudriavzevii
Assay: Antifungal activity against Candida krusei clinical isolate after 24 hrs by sabouraud dextrose broth based microdilution method
Type: functional
Conditions: not given
Procedure, shortened: as §2

Structure (SMILES) | MIC [µg/mL]
CCCCCC/C(C)=N/N=C1\SCC(=O)N1CN1C(=O)c2ccccc2C1=O | 8 (≈ 20 µM)
CC1CC/C(=N\N=C2/SCC(=O)N2CN2C(=O)c3ccccc3C2=O)C1 (centres undefined) | 16 (≈ 43.2 µM)
O=C1CS/C(=N\N=C\c2cccc3ccccc23)N1Cc1cccc2ccccc12 | 8 (≈ 19.5 µM)
CC/C(C)=N/N=C1\SCC(=O)N1Cc1cccc2ccccc12 | 2 (≈ 6.15 µM)
O=C1c2ccccc2C(=O)N1CN1C(=O)CS/C1=N\N=C1CCCCCC1 | 16 (≈ 41.6 µM)
C/C(=N\N=C1/SCC(=O)N1CN1C(=O)c2ccccc2C1=O)c1ccccc1 | 8 (≈ 20.4 µM)

Tested on: Enterococcus faecalis
Assay: Antibacterial activity against […] faecalis after 18 to 22 hrs by broth microdilution method
Type: functional
Conditions: not given
Procedure, shortened: as §1

Structure (SMILES) | MIC [µg/mL]
CCCCCC/C(C)=N/N=C1\SCC(=O)N1CN1C(=O)c2ccccc2C1=O | > 256
CC1CC/C(=N\N=C2/SCC(=O)N2CN2C(=O)c3ccccc3C2=O)C1 (centres undefined) | > 256
O=C1CS/C(=N\N=C\c2cccc3ccccc23)N1Cc1cccc2ccccc12 | > 256
CC/C(C)=N/N=C1\SCC(=O)N1Cc1cccc2ccccc12 | > 256
O=C1c2ccccc2C(=O)N1CN1C(=O)CS/C1=N\N=C1CCCCCC1 | > 256
C/C(=N\N=C1/SCC(=O)N1CN1C(=O)c2ccccc2C1=O)c1ccccc1 | > 256

Tested on: Klebsiella oxytoca
Assay: Antibacterial activity against Klebsiella oxytoca after 18 to 22 hrs by broth microdilution method
Type: functional
Conditions: not given
Procedure, shortened: as §1

Structure (SMILES) | MIC [µg/mL]
CCCCCC/C(C)=N/N=C1\SCC(=O)N1CN1C(=O)c2ccccc2C1=O | > 256
CC1CC/C(=N\N=C2/SCC(=O)N2CN2C(=O)c3ccccc3C2=O)C1 (centres undefined) | > 256
O=C1CS/C(=N\N=C\c2cccc3ccccc23)N1Cc1cccc2ccccc12 | > 256
CC/C(C)=N/N=C1\SCC(=O)N1Cc1cccc2ccccc12 | > 256
O=C1c2ccccc2C(=O)N1CN1C(=O)CS/C1=N\N=C1CCCCCC1 | > 256
C/C(=N\N=C1/SCC(=O)N1CN1C(=O)c2ccccc2C1=O)c1ccccc1 | > 256

Tested on: Staphylococcus haemolyticus
Assay: Antibacterial activity against Staphylococcus haemolyticus after 18 to 22 hrs by broth microdilution method
Type: functional
Conditions: not given
Procedure, shortened: as §1

Structure (SMILES) | MIC [µg/mL]
CCCCCC/C(C)=N/N=C1\SCC(=O)N1CN1C(=O)c2ccccc2C1=O | > 256
CC1CC/C(=N\N=C2/SCC(=O)N2CN2C(=O)c3ccccc3C2=O)C1 (centres undefined) | > 256
O=C1CS/C(=N\N=C\c2cccc3ccccc23)N1Cc1cccc2ccccc12 | > 256
CC/C(C)=N/N=C1\SCC(=O)N1Cc1cccc2ccccc12 | > 256
O=C1c2ccccc2C(=O)N1CN1C(=O)CS/C1=N\N=C1CCCCCC1 | > 256
C/C(=N\N=C1/SCC(=O)N1CN1C(=O)c2ccccc2C1=O)c1ccccc1 | > 256

Tested on: Candida parapsilosis
Assay: Antifungal activity against Candida parapsilosis clinical isolate after 24 hrs by sabouraud dextrose broth based microdilution method
Type: functional
Conditions: Lodderomyces parapsilosis
Procedure, shortened: as §2

Structure (SMILES) | MIC [µg/mL]
CCCCCC/C(C)=N/N=C1\SCC(=O)N1CN1C(=O)c2ccccc2C1=O | 16 (≈ 39.9 µM)
CC1CC/C(=N\N=C2/SCC(=O)N2CN2C(=O)c3ccccc3C2=O)C1 (centres undefined) | 8 (≈ 21.6 µM)
O=C1CS/C(=N\N=C\c2cccc3ccccc23)N1Cc1cccc2ccccc12 | 8 (≈ 19.5 µM)
CC/C(C)=N/N=C1\SCC(=O)N1Cc1cccc2ccccc12 | 2 (≈ 6.15 µM)
O=C1c2ccccc2C(=O)N1CN1C(=O)CS/C1=N\N=C1CCCCCC1 | 4 (≈ 10.4 µM)
C/C(=N\N=C1/SCC(=O)N1CN1C(=O)c2ccccc2C1=O)c1ccccc1 | 8 (≈ 20.4 µM)

Tested on: Escherichia coli
Assay: Antibacterial activity against Escherichia coli at after 18 to 22 hrs by broth microdilution method
Type: functional
Conditions: not given
Procedure, shortened: as §1

Structure (SMILES) | MIC [µg/mL]
CCCCCC/C(C)=N/N=C1\SCC(=O)N1CN1C(=O)c2ccccc2C1=O | > 256
CC1CC/C(=N\N=C2/SCC(=O)N2CN2C(=O)c3ccccc3C2=O)C1 (centres undefined) | > 256
O=C1CS/C(=N\N=C\c2cccc3ccccc23)N1Cc1cccc2ccccc12 | > 256
CC/C(C)=N/N=C1\SCC(=O)N1Cc1cccc2ccccc12 | > 256
O=C1c2ccccc2C(=O)N1CN1C(=O)CS/C1=N\N=C1CCCCCC1 | > 256
C/C(=N\N=C1/SCC(=O)N1CN1C(=O)c2ccccc2C1=O)c1ccccc1 | > 256

Tested on: Proteus mirabilis
Assay: Antibacterial activity against Proteus mirabilis after 18 to 22 hrs by broth microdilution method
Type: functional
Conditions: not given
Procedure, shortened: as §1

Structure (SMILES) | MIC [µg/mL]
CCCCCC/C(C)=N/N=C1\SCC(=O)N1CN1C(=O)c2ccccc2C1=O | > 256
CC1CC/C(=N\N=C2/SCC(=O)N2CN2C(=O)c3ccccc3C2=O)C1 (centres undefined) | > 256
O=C1CS/C(=N\N=C\c2cccc3ccccc23)N1Cc1cccc2ccccc12 | > 256
CC/C(C)=N/N=C1\SCC(=O)N1Cc1cccc2ccccc12 | > 256
O=C1c2ccccc2C(=O)N1CN1C(=O)CS/C1=N\N=C1CCCCCC1 | > 256
C/C(=N\N=C1/SCC(=O)N1CN1C(=O)c2ccccc2C1=O)c1ccccc1 | > 256

From ChEMBL document CHEMBL3739379, “Anti-Candida activity and cytotoxicity of a large library of new N-substituted-1,3-thiazolidin-4-one derivatives” (Eur J Med Chem, 2016)
